Assays:
[1] = system: PC-3; assay: Induction of apoptosis in human PC3 cells assessed as late apoptotic/necrotic cells at 6 uM after 16 hrs by F2N12S/CYTOX AADvanced double staining-based flow cytometric method (reference value: 3%); format: functional
[2] = system: PC-3; assay: Cell cycle arrest in human PC3 cells assessed as accumulation at G2 phase at 4 uM after 24 hrs by propidium iodide staining-based flow cytometric method (reference value: 24%); format: functional
[3] = system: PWR-1E; assay: Antiproliferative activity against human PWR-1E cells expressing androgen receptor and PSA assessed as decrease in cell viability after 3 days by WST assay; format: functional, cell-based; settings: 72 h
In short: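 Non-malignant prostate epithelial PWR-1E (adenovirus 12/SV40-immortalized) was seeded at 5,000 per well. Cells were exposed for 3 days at 37 °C in a CO2 incubator to at least five concentrations, with DMSO as vehicle control. WST-1 reagent was then added for 3 h at 37 °C and absorbance read at 430 nm. IC50 came from linear inhibition, as the mean of triplicate determinations.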

[4] = system: PC-3; assay: Cell cycle arrest in human PC3 cells assessed as accumulation at G0/G1 phase at 4 uM after 16 hrs by propidium iodide staining-based flow cytometric method (reference value: 51 to 52%); format: functional
[5] = system: PC-3; assay: Induction of apoptosis in human PC3 cells assessed as early apoptotic cells at 2 uM after 16 hrs by F2N12S/CYTOX AADvanced double staining-based flow cytometric method (reference value: 2%); format: functional
[6] = system: PC-3; assay: Induction of apoptosis in human PC3 cells assessed as viable cells at 15 uM after 16 hrs by F2N12S/CYTOX AADvanced double staining-based flow cytometric method (reference value: 95%); format: functional; settings: PC-3, 16 h, read-out: Activity
[7] = system: LNCaP; assay: Antiproliferative activity against human LNCAP cells assessed as decrease in cell viability after 3 days by WST assay; format: functional, cell-based; settings: 72 h
In short: (§1)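 Cells were seeded at 3,200 per well. PC-3 and LNCaP were grown in RPMI-1640 and DU-145 in EMEM, each with 10% FBS and 1% penicillin/streptomycin, at 37 °C and 5% CO2. Cells were exposed for 3 days to at least five concentrations, with DMSO as vehicle control. WST-1 reagent was then added for 3 h at 37 °C and absorbance read at 430 nm. IC50 came from linear inhibition, averaged over triplicates.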

[8] = Plasma concentration in Sprague-Dawley rat at 10 mg/kg administered via oral gavage measured at 1 hr by HPLC-MS/MS analysis; format: ADME, organism-based
[9] = Tmax in Sprague-Dawley rat at 10 mg/kg administered via oral gavage by HPLC-MS/MS analysis; format: ADME, organism-based; settings: in vivo
[10] = system: PC-3; assay: Induction of apoptosis in human PC3 cells assessed as viable cells at 10 uM after 16 hrs by F2N12S/CYTOX AADvanced double staining-based flow cytometric method (reference value: 95%); format: functional; settings: PC-3, 16 h, read-out: Activity
[11] = Plasma concentration in Sprague-Dawley rat at 10 mg/kg administered via oral gavage measured at 6 hrs by HPLC-MS/MS analysis; format: ADME, organism-based
[12] = system: PC-3; assay: Induction of apoptosis in human PC3 cells assessed as viable cells at 6 uM after 16 hrs by F2N12S/CYTOX AADvanced double staining-based flow cytometric method (reference value: 95%); format: functional; settings: PC-3, 16 h, read-out: Activity
[13] = system: PC-3; assay: Induction of apoptosis in human PC3 cells assessed as viable cells at 8 uM after 16 hrs by F2N12S/CYTOX AADvanced double staining-based flow cytometric method (reference value: 95%); format: functional; settings: PC-3, 16 h, read-out: Activity
[14] = system: PWR-1E; assay: Potency index, ratio of curcumin IC50 to test compound IC50 for human PWR-1E cells expressing androgen receptor and PSA; format: functional
[15] = system: PC-3; assay: Induction of apoptosis in human PC3 cells assessed as late apoptotic/necrotic cells at 8 uM after 16 hrs by F2N12S/CYTOX AADvanced double staining-based flow cytometric method (reference value: 3%); format: functional
[16] = system: PC-3; assay: Antiproliferative activity against human PC3 cells assessed as decrease in cell viability after 3 days by WST assay; format: functional, cell-based; settings: PC-3, 72 h; in short: as §1
[17] = system: PC-3; assay: Induction of apoptosis in human PC3 cells assessed as viable cells at 4 uM after 16 hrs by F2N12S/CYTOX AADvanced double staining-based flow cytometric method (reference value: 95%); format: functional; settings: PC-3, 16 h, read-out: Activity
[18] = Antiproliferative activity against human LNCaP95 cells expressing androgen receptor splice variants assessed as decrease in cell viability after 5 days by trypan blue exclusion assay; format: functional, cell-based; settings: LNCaP-95, 120 h
[19] = system: DU-145; assay: Potency index, ratio of curcumin IC50 to test compound IC50 for human DU145 cells; format: functional
[20] = system: PC-3; assay: Induction of apoptosis in human PC3 cells assessed as late apoptotic/necrotic cells at 2 uM after 16 hrs by F2N12S/CYTOX AADvanced double staining-based flow cytometric method (reference value: 3%); format: functional
[21] = system: PC-3; assay: Induction of apoptosis in human PC3 cells assessed as early apoptotic cells at 15 uM after 16 hrs by F2N12S/CYTOX AADvanced double staining-based flow cytometric method (reference value: 2%); format: functional
[22] = Cmax in Sprague-Dawley rat at 10 mg/kg administered via oral gavage by HPLC-MS/MS analysis; format: ADME, organism-based; parameters: dose 10 mg/kg, route oral; settings: in vivo
[23] = Plasma concentration in Sprague-Dawley rat at 10 mg/kg administered via oral gavage measured at 3 hrs by HPLC-MS/MS analysis; format: ADME, organism-based
[24] = system: PC-3; assay: Potency index, ratio of curcumin IC50 to test compound IC50 for human PC3 cells; format: functional
[25] = system: PC-3; assay: Induction of apoptosis in human PC3 cells assessed as early apoptotic cells at 8 uM after 16 hrs by F2N12S/CYTOX AADvanced double staining-based flow cytometric method (reference value: 2%); format: functional
[26] = system: PC-3; assay: Induction of apoptosis in human PC3 cells assessed as late apoptotic/necrotic cells at 4 uM after 16 hrs by F2N12S/CYTOX AADvanced double staining-based flow cytometric method (reference value: 3%); format: functional
[27] = system: PC-3; assay: Induction of apoptosis in human PC3 cells assessed as early apoptotic cells at 6 uM after 16 hrs by F2N12S/CYTOX AADvanced double staining-based flow cytometric method (reference value: 2%); format: functional
[28] = system: PC-3; assay: Induction of apoptosis in human PC3 cells assessed as late apoptotic/necrotic cells at 10 uM after 16 hrs by F2N12S/CYTOX AADvanced double staining-based flow cytometric method (reference value: 3%); format: functional
[29] = system: LNCaP; assay: Potency index, ratio of curcumin IC50 to test compound IC50 for human LNCAP cells; format: functional
[30] = system: VCaP; assay: Antiproliferative activity against human VCaP cells expressing androgen receptor splice variants assessed as decrease in cell viability after 5 days by trypan blue exclusion assay; format: functional, cell-based; settings: 120 h
[31] = system: CWR22R; assay: Antiproliferative activity against human 22Rv1 cells expressing androgen receptor splice variants assessed as decrease in cell viability after 5 days by trypan blue exclusion assay; format: functional, cell-based; settings: 22Rv1, 120 h
[32] = system: PC-3; assay: Cell cycle arrest in human PC3 cells assessed as accumulation at G0/G1 phase at 4 uM after 24 hrs by propidium iodide staining-based flow cytometric method (reference value: 59 to 62%); format: functional
[33] = system: Rattus norvegicus; assay: Acute toxicity in Sprague-Dawley rat assessed as mortality at 10 mg/kg administered via oral gavage after 48 hrs; format: organism-based; settings: in vivo
In short: (§2)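 Male Sprague-Dawley rats (250–300 g, n = 4) each received a single 10 mg/kg oral gavage dose. The vehicle was 5% DMSO, 40% polyethylene glycol 400 and 55% saline. Blood was drawn from the lateral tail vein at 1, 3, 6 and 24 h for plasma drug levels. Toxicity was scored as observed deaths after dosing.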

[34] = system: PC-3; assay: Induction of apoptosis in human PC3 cells assessed as late apoptotic/necrotic cells at 15 uM after 16 hrs by F2N12S/CYTOX AADvanced double staining-based flow cytometric method (reference value: 3%); format: functional
[35] = AUC in Sprague-Dawley rat at 10 mg/kg administered via oral gavage by HPLC-MS/MS analysis; format: ADME, organism-based; settings: in vivo
[36] = system: PC-3; assay: Induction of apoptosis in human PC3 cells assessed as early apoptotic cells at 10 uM after 16 hrs by F2N12S/CYTOX AADvanced double staining-based flow cytometric method (reference value: 2%); format: functional
[37] = system: PC-3; assay: Induction of apoptosis in human PC3 cells assessed as viable cells at 2 uM after 16 hrs by F2N12S/CYTOX AADvanced double staining-based flow cytometric method (reference value: 95%); format: functional; settings: PC-3, 16 h, read-out: Activity
[38] = Plasma concentration in Sprague-Dawley rat at 10 mg/kg administered via oral gavage measured after 1 day by HPLC-MS/MS analysis; format: ADME, organism-based
[39] = system: DU-145; assay: Antiproliferative activity against human DU145 cells assessed as decrease in cell viability after 3 days by WST assay; format: functional, cell-based; settings: DU-145, 72 h; in short: as §1
[40] = Retention time of the compound; format: physicochemical
[41] = system: Rattus norvegicus; assay: Acute toxicity in Sprague-Dawley rat at 10 mg/kg administered via oral gavage; format: organism-based; settings: in vivo; in short: as §2
[42] = Drug metabolism in human liver microsomes assessed as (1Z,4E)-1-(1-ethyl-1H-benzo[d]imidazol-2-yl)-1-hydroxy-5-(2-methyl-4-(trifluoromethyl)thiazol-5-yl)penta-1,4-dien-3-one formation at 10 mM after 60 mins by UHPLC analysis; format: ADME, microsome
In short: (§3)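 Pooled human liver microsomes in potassium phosphate buffer (pH 7.4) with NADPH solutions A and B were preincubated for 5 min at 37 °C. Compound was then added from a 10 mM stock (3 μL into 300 μL total) and incubated 60 min at 37 °C. Reactions were quenched with an equal volume of methanol and centrifuged (10,000 × g, 4 min, 4 °C). Supernatant went to UHPLC–high-resolution MS for metabolite identification.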

[43] = Drug metabolism in human liver microsomes assessed as (1Z,4E)-5-(1-ethyl-1H-benzo[d]imidazol-2-yl)-1-hydroxy-1-(2-methyl-4-(trifluoromethyl)thiazol-5-yl)penta-1,4-dien-3-one formation at 10 mM after 60 mins by UHPLC analysis; format: ADME, microsome; in short: as §3

## CCCn1ccnc1/C=C/C(=O)/C=C/c1nc2ccccc2n1CCC
[1]
  Activity: 35%
[2]
  Activity: 14%
[3]
  IC50: 20 nM
[4]
  Activity: 78%
[5]
  Activity: 3%
[6]
  viability at 15 µM: 1%
[7]
  IC50: 220 nM
[8]
  concentration at 1 h: 114 ng/mL
[9]
  Tmax: 6 h
[10]
  viability at 10 µM: 8%
[11]
  concentration at 6 h: 281 ng/mL
[12]
  viability at 6 µM: 22%
[13]
  viability at 8 µM: 13%
[14]
  Ratio IC50: 443
[15]
  Activity: 42%
[16]
  IC50: 100 nM
[17]
  viability at 4 µM: 55%
[18]
  IC50: 350 nM
[19]
  Ratio IC50: 119
[20]
  Activity: 4%
[21]
  Activity: 52%
[22]
  Cmax: 281 ng/mL
[23]
  concentration at 3 h: 196 ng/mL
[24]
  Ratio IC50: 254
[25]
  Activity: 45%
[26]
  Activity: 23%
[27]
  Activity: 43%
[28]
  Activity: 43%
[29]
  Ratio IC50: 62
[30]
  IC50: 1120 nM
[31]
  IC50: 220 nM
[32]
  Activity: 76%
[33]
  Activity: Toxic
[34]
  Activity: 47%
[35]
  AUC: 4390 ng·h/mL
[36]
  Activity: 49%
[37]
  viability at 2 µM: 93%
[38]
  concentration at 24 h: 86 ng/mL
[39]
  IC50: 220 nM

## CCn1c(/C=C/C(=O)/C=C/c2sc(C)nc2C(F)(F)F)nc2ccccc21
[3]
  IC50: 80 nM
[7]
  IC50: 250 nM
[8]
  concentration at 1 h: 112 ng/mL
[9]
  Tmax: 6 h
[11]
  concentration at 6 h: 1230 ng/mL
[16]
  IC50: 230 nM
[40]
  Retention_time: 5.05 min
[18]
  IC50: 380 nM
[19]
  Ratio IC50: 53
[41]
  Activity: Non-Toxic
[22]
  Cmax: 3.25 µM
[23]
  concentration at 3 h: 982 ng/mL
[24]
  Ratio IC50: 110
[42]
  Drug metabolism: Metabolite_Detected
[29]
  Ratio IC50: 54
[30]
  IC50: 1410 nM
[31]
  IC50: 220 nM
[43]
  Drug metabolism: Metabolite_Detected
[35]
  AUC: 18300 ng·h/mL
[38]
  concentration at 24 h: 314 ng/mL
[39]
  IC50: 500 nM
